Data: ChEMBL document CHEMBL1759925, “Rapidly photoactivatable ATP probes for specific labeling of tropomyosin within the actomyosin protein complex” (Bioorg Med Chem Lett, 2011)
Active and inactive are the calls of the source.

Columns and labels:
Gallus gallus [1] = species on record: Gallus gallus; experiment: Binding affinity to chicken skeletal muscle tropomyosin within actomyosin protein complex at 125 uM after 1 hr followed by 10 mins irradiation with UVA by chemiluminescent assay using avidin-horseradish peroxidase conjugate; type: tissue-based; details: Muscle tissue
Method in brief: (§1)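 Actomyosin (3.9 µg) was incubated for 1 h with photoaffinity ATP probe in 30 mM Tris–HCl (pH 7.2), 5 mM MgCl₂ and 1 mM EGTA, then irradiated with 360 nm light. Photoproducts were resolved on 10% SDS–PAGE, transferred to PVDF, and labeled proteins visualized by chemiluminescence using avidin-HRP conjugate.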

Gallus gallus [2] = species on record: Gallus gallus; experiment: Binding affinity to chicken skeletal muscle tropomyosin within actomyosin protein complex at 125 uM after 1 hr followed by 10 mins irradiation with UVA by SDS-PAGE analysis using coomassie brilliant blue staining; type: tissue-based; details: Muscle tissue
Gallus gallus [3] = species on record: Gallus gallus; experiment: Binding affinity to chicken skeletal muscle actomyosin at 125 uM after 1 hr followed by 10 mins irradiation with UVA by chemiluminescent method using avidin-horseradish peroxidase conjugate in presence of 1 mM of calcium chloride
Method in brief: (§2)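 Actomyosin (3.9 µg) was incubated with photoaffinity ATP probe for 1 h in 30 mM Tris–HCl (pH 7.2), 5 mM MgCl₂ and 1 mM CaCl₂, with no EGTA. Samples were then irradiated at 360 nm, separated by 10% SDS–PAGE and blotted to PVDF. Labeled bands were detected by chemiluminescence with avidin-HRP conjugate.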

Gallus gallus [4] = species on record: Gallus gallus; experiment: Binding affinity to chicken skeletal muscle tropomyosin within actomyosin protein complex at 125 uM after 1 hr followed by 10 mins irradiation with UVA by chemiluminescent assay using avidin-horseradish peroxidase conjugate in presence of 1 mM of calcium chloride; method in brief: as §2
Gallus gallus [5] = species on record: Gallus gallus; experiment: Binding affinity to chicken skeletal muscle myosin within actomyosin protein complex at 125 uM after 1 hr followed by 10 mins irradiation with UVA by chemiluminescent method using avidin-horseradish peroxidase conjugate in presence of 1 mM of calcium chloride; method in brief: as §2
Gallus gallus [6] = species on record: Gallus gallus; experiment: Binding affinity to chicken skeletal muscle tropomyosin within actomyosin protein complex at 125 uM after 1 hr followed by 10 mins irradiation with UVA by Western blot analysis; type: tissue-based; details: Muscle tissue; method in brief: as §1
Gallus gallus [7] = species on record: Gallus gallus; experiment: Binding affinity to chicken skeletal muscle actin within actomyosin protein complex at 125 uM after 1 hr followed by 10 mins irradiation with UVA by chemiluminescent method using avidin-horseradish peroxidase conjugate in presence of 1 mM of calcium chloride; method in brief: as §2

Measured: Activity

Nc1ncnc2c1ncn2[C@@H]1O[C@H](COP(=O)(O)OP(=O)(O)OP(=O)(O)NCc2ccc(C3(C(F)(F)F)N=N3)cc2OCCOCCOCCNC(=O)CCCC[C@@H]2SC[C@@H]3NC(=O)N[C@@H]32)[C@@H](O)[C@H]1O
active: Gallus gallus [1] | Gallus gallus [2]

Nc1ncnc2c1ncn2[C@@H]1O[C@H](COP(=O)(O)OP(=O)(O)OP(=O)(O)NCc2ccc(C3(C(F)(F)F)N=N3)cc2)[C@@H](O)[C@H]1O
active: all assays above
